This is a sample that favours compounds with a hit; in the whole collection about 3.3% have one here.
Statin myotox sup – suppressors of statin myotoxicity in C2C12 myotubes, primary screen, cell-based, single point, plate reader; C2C12 myotubes + simvastatin, ATP luminescence, 48 h; scaled: DMSO 0, geranylgeraniol control 100; rescue of ATP level, % at 7.49 µM; 330,000 compounds, 0.78% hits; AID 602340, 2012;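 active = mean ATP rescue above about 67%, or every replicate alone reaching that limit, limit read from the data, passing the limit was not always enough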;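 note: myotubes were challenged with 10 µM simvastatin during compound exposure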
FGF22 binding – binders of human FGF22 protein, primary screen, FGF22 synaptogenesis inhibitor project, biophysical, thermal shift, single point; Fibroblast growth factor 22 (Homo sapiens), Q9HCT0; recombinant FGF22 thermal shift, SYPRO orange fluorescence; percent of sucrose octasulfate shift, DMSO zero; activity (Tm shift, normalised), % at 9.99 µM; 340,000 compounds, 1.5% hits; AID 651658, 2012;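 active = mean Tm shift, scaled 0 neutral to 100 positive control, at about 1.3% or above, every replicate too, limit read from the data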
E-selectin induc – E-selectin induction in HUVECs, primary screen, imaging, HUVEC, immunofluorescence imaging, single point | P16581 | normalized: neutral wells 0, TNF-alpha wells 100 | activation, % at 7.58 µM | 260,000 compounds, 0.37% hits | AID 686992, 2013;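 active = mean E-selectin-positive cell signal at least 10% of the positive control, reached in at least 60% of replicates, without over 20% cell loss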
Target sequence (P16581 whole entry, looked up): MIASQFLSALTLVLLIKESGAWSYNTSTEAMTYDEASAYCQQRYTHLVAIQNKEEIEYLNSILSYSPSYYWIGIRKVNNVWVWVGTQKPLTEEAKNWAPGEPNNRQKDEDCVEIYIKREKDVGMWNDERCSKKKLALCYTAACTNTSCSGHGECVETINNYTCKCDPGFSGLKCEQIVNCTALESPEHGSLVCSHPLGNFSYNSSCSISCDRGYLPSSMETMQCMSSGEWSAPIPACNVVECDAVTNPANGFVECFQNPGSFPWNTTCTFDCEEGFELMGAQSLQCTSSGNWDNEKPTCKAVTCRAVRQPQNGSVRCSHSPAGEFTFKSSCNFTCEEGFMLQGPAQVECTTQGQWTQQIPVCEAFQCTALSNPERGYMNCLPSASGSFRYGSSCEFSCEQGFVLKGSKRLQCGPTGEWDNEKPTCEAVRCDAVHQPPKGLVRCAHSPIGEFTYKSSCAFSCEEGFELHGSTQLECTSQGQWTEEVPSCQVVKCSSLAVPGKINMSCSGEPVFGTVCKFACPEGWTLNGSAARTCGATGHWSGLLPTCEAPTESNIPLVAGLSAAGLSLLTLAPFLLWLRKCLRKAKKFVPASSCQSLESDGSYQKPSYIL
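Material: HUVEC primary endothelial cells; Amount: 3,000 cells per well; Dosing: single concentration; Medium: EGM-2 growth medium on 0.1% gelatin-coated wells; Read-out basis: percent E-selectin-positive cells; Signal: immunofluorescence imaging; Control set: TNF-alpha, DMSO.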
PglD DTNB – C. jejuni PglD acetyltransferase inhibitors, primary screen, biochemical, DTNB colorimetric, single point | inhibition, % at 12.5 µM | UDP-N-acetylbacillosamine N-acetyltransferase PglD (Campylobacter jejuni) | purified PglD enzyme, DTNB colorimetric CoA detection | 360,000 compounds, 0.098% hits; in the data active = inhibition above about 16%, passing the limit was not always enough
DENV2 CPE rescue – inhibitors of DENV2 cytopathic effect, primary screen, cell-based, plate reader, single concentration. DENV2-infected cells, cytopathic effect rescue. CPE inhibition, % at 9.99 µM. 350,000 compounds, 1.7% hits; in the data active = CPE inhibition above about 20%, passing the limit was not always enough; tested in BHK-21 cells;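 note: 0% = median of neutral control wells and 100% = median of positive control wells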
Xi reactivation – activators of inactive X chromosome reactivation, primary screen, imaging, XiGFP fibroblasts, GFP high-content imaging, set 2; AID 743238, 2013; activation, % at 7.58 µM; 360,000 compounds, 0.055% hits; XiGFP mouse fibroblasts, % GFP-positive cells imaging, 3 d; cells co-treated with 5-aza-dC sensitizer; scaled so ellipticine positive control = 100%;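 active = mean normalized replicate activation at least 10% and every replicate at or above 10%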;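 note: 0% = median of on-plate neutral control wells and 100% = ellipticine 6 µM median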
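Assay system – SV40-immortalized XiGFP fibroblast cells, line 68-5-11 · Buffer or medium – DMEM supplemented with 5-aza-dC as sensitizing agent · Dosing – one concentration, pinned · Benchmarks – positive control ellipticine, 6 µM final · Times – 3 days compound exposure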
Active calls of the source: *; ? = inconclusive; · = no result shown.

SMILES	Statin myotox sup	FGF22 binding	E-selectin induc	PglD DTNB	DENV2 CPE rescue	Xi reactivation
CC(=O)c1cccc(CN2CCN(C(C)C)C(CCO)C2)c1 (stereo not given)	·	43.5*	0.4	·	-1.1	0.0
CCNC(=O)N(CC)C[C@H]1N[C@@](C)(C(=O)OC)[C@H]2C(=O)N(C)C(=O)[C@@H]12	-4.7	0.0	0.0	-1.2	45.5*	0.0
COc1ccc(/C=C/C(=O)O)cc1S(=O)(=O)NCc1ccco1	·	0.3	0.5	·	2.1	0.0
COCCNC(=O)/C(C#N)=C/c1ccc(O)c([N+](=O)[O-])c1	·	43.2*	·	·	·	0.0
CCCN1[C@@H]2c3ccc(-c4cccc(C(=O)N(C)C)c4)c(=O)n3C[C@@H]2[C@@H](CO)[C@@H]1C(=O)OC	·	·	0.1	·	-3.3	0.1
C[C@@H]1CCCCO[C@@H](CN(C)C(=O)Nc2ccc(C(F)(F)F)cc2)[C@@H](C)CN([C@H](C)CO)C(=O)c2cc(NS(=O)(=O)c3ccccc3)ccc2O1	·	-0.1	-0.1	-0.9	21.4*	0.3
C[C@@H]1CN([C@H](C)CO)C(=O)Cc2cc(NC(=O)CCCCCC(=O)Nc3ccccc3N)ccc2O[C@H]1CN(C)Cc1ccc(C(F)(F)F)cc1	?	-0.7	0.6	0.2	17.7	-0.6
CC(=O)N1CC2(C1)[C@H](c1ccc(-c3ccc(C#N)cc3)cc1)[C@H](CO)N2CCC(F)(F)F	·	-0.1	-0.3	·	33.3*	0.2
CC(C)c1ccc(S(=O)(=O)N2CCN(C(=O)c3ccco3)CC2)cc1	3.3	43.6*	0.0	0.6	9.5	0.0
CCOC(=O)N1CCN(C(=O)c2ccc3c(=O)n(CCC4=CCCCC4)c(=S)[nH]c3c2)CC1	94.2*	·	·	-0.8	·	·
CO[C@H]1CN(C)C(=O)c2ccc(NC(=O)C3CC3)cc2OC[C@H](C)N(CC2CCCC2)C[C@H]1C	-19.6	0.2	-0.3	3.7	?	0.3
O=C(CN1CCN(c2ccccn2)CC1)NCCc1ccccc1	111.2*	·	·	-3.9	·	·
COc1cc(C(=S)N2CCCC2)ccc1OCc1ccc(C)cc1	-18.4	0.0	·	-1.2	47.0*	0.2
N#C[C@H]1[C@@H](c2ccc(C3=CCCCC3)cc2)[C@@H](CO)N1S(=O)(=O)c1cccc(F)c1	-6.6	-0.2	-0.1	1.3	91.6*	0.0
CCCN1C[C@@H](C)[C@@H](OC)CN(C)C(=O)c2cc(NC(=O)CC(F)(F)F)ccc2OC[C@@H]1C	·	-0.4	0.0	·	55.8*	0.2
O=C(CCCCn1ccc(=O)[nH]c1=O)Nc1ccc(O)c(C(=O)O)c1	5.0	43.1*	2.0	2.9	-1.5	0.3
Cc1ccc(S(=O)(=O)N(C)C[C@H]2OCCCC[C@@H](C)Oc3ccc(NC(=O)Nc4ccc(C(F)(F)F)cc4)cc3C(=O)N([C@H](C)CO)C[C@@H]2C)cc1	·	0.0	·	2.2	66.5*	0.2
CC1CC(C)(C)NC(=S)N1CC(=O)NCc1ccc(F)cc1 (stereo not given)	·	-0.2	1.7	·	0.5	0.0
CCCCOC(=O)c1ccc(O)cc1	9.2	-0.1	-0.2	-1.3	-9.0	-0.1
COc1cccc(-c2nc3nc(C)cc(C)n3c2NC2CCCC2)c1	·	-0.2	0.1	·	29.6*	-0.1
O=Cc1ccc2noc(-c3ccc(F)cc3)c2c1	2.3	·	·	-7.0	·	·
CN(Cc1nc2ccccc2c(=O)[nH]1)C(=O)c1cccc(S(=O)(=O)N2CCc3ccccc32)c1	-14.9	-0.1	·	-0.2	43.7*	0.4
Cc1ccc(SCCC(=O)NNC(=O)c2ccccc2F)cc1	-12.7	43.4*	1.0	3.7	3.9	0.3
COc1ccccc1N1CCN(C(=O)Cn2c(=O)oc3cc(S(=O)(=O)N4CCCC4)ccc32)CC1	-1.5	-0.1	0.3	·	32.7*	0.3
CC(C)C[C@@H](COc1ccccc1)N1CCN(CCc2ccccc2)CCC1=O	-12.9	0.1	-0.1	0.7	101.4*	0.0
SMILES	Statin myotox sup	FGF22 binding	E-selectin induc	PglD DTNB	DENV2 CPE rescue	Xi reactivation
COc1ccc(CC(=O)NC(C)c2nnc(SCC(=O)Nc3ccccc3)n2C)cc1 (stereo not given)	0.8	0.2	-0.6	-1.4	-5.3	-0.1
COc1cccc(CNC(=O)C[C@H]2CC[C@H]3[C@H](COc4ccc(NC(=O)c5cccs5)cc4C(=O)N3C)O2)c1	27.1	0.0	-0.3	1.1	2.0	0.1
CCC(=O)N1CC2(C1)[C@@H](c1ccc(-c3cccc(OC)c3)cc1)[C@@H](CO)N2C(C)=O	·	-0.5	0.3	·	0.7	0.2
COc1cc(CCCN2C(=S)NC[C@@H]2Cc2ccccc2)cc(OC)c1OC	-85.7	-0.1	-0.1	-4.8	-12.0	-0.3
Cc1cccc(OCC(=O)NCC(=O)N/N=C/c2ccccc2)c1	-0.3	42.9*	·	0.7	-0.5	0.3
C/C=C/c1ccc([C@@H]2[C@@H](CNC(=O)CC3CC3)N(C(C)=O)[C@H]2CO)cc1	-3.7	·	0.0	3.2	-1.3	0.3
C[C@H]1CCCCO[C@@H](CN(C)C(=O)Nc2ccc(C(F)(F)F)cc2)[C@@H](C)CN([C@@H](C)CO)C(=O)c2cc(NC(=O)Cc3ccccc3)ccc2O1	·	-0.1	0.5	-1.7	18.8	-0.1
C[C@@H]1CN([C@H](C)CO)C(=O)c2cccc(NS(=O)(=O)c3cccs3)c2O[C@H]1CN(C)S(=O)(=O)c1ccc(F)cc1	-25.3	0.2	-0.2	0.3	-6.4	-0.5
Cc1cccc(C)c1NC(=O)CN1CCN(C(=O)CN2C(=O)NC3(CCCCC3C)C2=O)CC1 (stereo not given)	-7.3	0.0	0.6	0.0	25.3*	0.5
O=C(C[C@H]1C[C@H]2c3cc(NC(=O)CC4CC4)ccc3O[C@H]2[C@@H](CO)O1)NCc1cccnc1	-5.9	-0.2	-0.5	2.0	-4.9	0.3
COc1ccccc1NS(=O)(=O)c1cccc(NC(=O)c2nc3nc(C)cc(C)n3n2)c1	125.7*	·	·	3.0	·	·
O=C(C[C@H]1C[C@H]2c3cc(NC(=O)Cc4ccncc4)ccc3O[C@H]2[C@@H](CO)O1)NCc1cc(F)ccc1F	2.8	0.3	-0.5	-1.4	2.5	0.1
C[C@H](CO)N1C[C@H](C)[C@@H](CN(C)S(C)(=O)=O)Oc2ccc(NS(=O)(=O)c3cccs3)cc2C1=O	6.6	-0.3	428.5*	-2.9	-5.6	0.0
CCc1nnc(NC(=O)c2oc3ccccc3c2COC(C)C)s1	-1.0	43.0*	-0.2	4.7	-4.6	0.4
CS(=O)(=O)c1ccccc1-c1nnc(NC(=O)c2ccc(S(=O)(=O)N3CCCC3)cc2)o1	14.6	0.2	-0.5	4.8	0.7	-0.1
COc1cccc(NC(=O)N2C[C@H](O)COC[C@H]3O[C@@H](CC(=O)NC4Cc5ccccc5C4)CC[C@@H]32)c1	-20.4	0.1	0.0	0.5	0.2	0.0
O=C(Nc1cc(C(F)(F)F)ccc1N1CCCCC1)C1=COCCO1	-9.4	1.9*	·	7.2	-3.6	0.3
COc1ccc(C2CC(c3ccccc3)=NN2S(=O)(=O)c2ccc(C)cc2)c(OC)c1 (stereo not given)	-42.3	·	·	·	·	0.5

Assay outcomes from PubChem BioAssay.
